According to publication PMC5372383 (Nature, 2017):

Assays:
[1] = system: MOLM-13 cells; experiment: JQ1 proliferation / viability; format: cell-based, human; conditions: MOLM-13, sgRNA depletion; proliferation normalized to DMSO, n = 5
How it was run: (§1)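 MLL-rearranged leukaemia lines were grown in RPMI with 10% FBS, 2 mM L-glutamine, penicillin/streptomycin and plasmocin. Cells were transduced with sgRNAs (MOLM-13) or shNT/shENL shRNAs (panel) by spin infection (1500 rcf, 35°C, 90 min), then selected or sorted 48 h post infection. They were exposed to JQ1 or DMSO, and viability was read by CellTiter-Glo luminescence. MOLM-13 proliferation was normalised to DMSO.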

[2] = system: leukaemia cell lines; format: cell-based, human; conditions: shENL vs shNT, MLL-rearranged leukaemia cells, n = 3
How it was run: as §1

[3] = system: HeLa cells; experiment: JQ1 proliferation in HeLa cells; format: cell-based, human; conditions: GFP, AF9 or ENL sgRNAs, n = 5
How it was run: (§2)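 HeLa and U2OS cells were kept in DMEM with 10% FBS, 2 mM L-glutamine, penicillin/streptomycin and plasmocin. They were transduced with GFP, AF9 or ENL sgRNAs by spin infection at 1500 rcf, 35°C for 90 min, then selected or sorted 48 h after infection. Cells were treated with JQ1, and viability was measured by CellTiter-Glo luminescence.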

[4] = system: U2OS cells; experiment: JQ1 proliferation in U2OS cells; format: cell-based, human; conditions: GFP, AF9 or ENL sgRNAs, n = 5
How it was run: as §2

[5] = system: iCas9-MOLM-13 cells; experiment: RNA-seq of JQ1-treated iCas9-MOLM-13 cells; format: cell-based, human; conditions: iCas9-MOLM-13, 50 nM JQ1 24 h vs DMSO
[6] = target: ENL YEATS mutants (alanine mutation of the “R-Kac”-binding residues), ITC; experiment: ITC

For `Cc1sc2c(c1C)C(c1ccc(Cl)cc1)=N[C@@H](CC(=O)OC(C)(C)C)c1nnc(C)n1-2` [JQ1], the “sensitivity to JQ1 on depletion of ENL or other SEC components” value [1] was “sensitized MOLM-13 cells”, the “JQ1 sensitivity on ENL silencing” value [2] was “Increased JQ1 sensitivity” and the “JQ1 sensitivity on ENL silencing, HeLa” value [3] was “not in HeLa”. For the same compound, the “JQ1 sensitivity on ENL silencing, U2OS” value [4] was “not in HeLa or U2OS cells” and the “JQ1-induced transcriptional changes on ENL depletion, including MYC” value [5] was “markedly enhanced JQ1-induced transcriptional changes”.
Work on “H3_(17–28)K27ac peptide (from UniProt P68431 18-29)” yielded a fold affinity drop against the wild type [6] of 2.3 fold.
